The subject of data set [1] is trypsin. The data set can be described thus: Tryptic digestion assay. It counts as in vitro ADME. The following applies: pH 8. Summed up:
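Peptide at 150 μM incubated with trypsin (substrate:enzyme 5000:1) at 37 °C in 100 mM Tris–HCl, pH 8.0. Aliquots taken at intervals and quenched with 1 M HCl. Remaining peptide measured by RP-HPLC and plotted as natural log against time, n = 3.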

Data set [2] addresses albumin of rat (Rattus norvegicus, UniProt P02770). The data set can be described thus: FACS binding specificity of peptide-displayed yeast cells, rat albumin. To be noted: biotinylated SA, streptavidin-APC, flow cytometer. A digest of the protocol:
(§1)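 Yeast grown in SDCAA at 30 °C for 16 h, then in SG/RCAA at 20 °C for 24 h to display the peptide. Cells labelled 1 h with mouse anti-FLAG and biotinylated albumin, washed in PBST, then stained 1 h with Alexa-488 goat anti-mouse IgG (display) and streptavidin-APC (albumin binding). Fluorescence read by flow cytometry.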
(A flow cytometer gives signals particle by particle.)

Data set [3] concerns the target fatty acid-free HSA (Homo sapiens, UniProt P02768). Kind of data set: SPR binding to immobilized HSA. The following applies: fatty acid-free HSA immobilized on CM5 sensor chip.
Data set [4] deals with human SA (HSA) (Homo sapiens, UniProt P02768). Kind of data set: FACS binding specificity of peptide-displayed yeast cells, human albumin. The following applies: biotinylated SA, streptavidin-APC, flow cytometer. A digest of the protocol:
as §1

Data set [5] deals with mouse SA (MSA) (Mus musculus, UniProt P07724). The data set can be described thus: FACS binding specificity of peptide-displayed yeast cells, mouse albumin. To be noted: biotinylated SA, streptavidin-APC, flow cytometer. A digest of the protocol:
as §1

The target of data set [6] is albumin of cynomolgus monkey (Macaca fascicularis, UniProt A2V9Z4). It counts as binding. To be noted: yeast-displayed peptide, biotinylated SA, streptavidin-APC, flow cytometer. A digest of the protocol: as §1
Data set [7] relates to healthy ddy mice. Kind of data set: Hypoglycemic effect, blood glucose after subcutaneous administration to mice. Format: in vivo, mouse. The following applies: 38 μg/kg insulin, 16 h-fasted healthy male ddy mice, mean ± S.E of 4–7 experiments.

Bridge positions count the residues as written; N and C are the ends.

For orientation: half-life means how long it takes for the measured level to halve. The term Kd denotes the constant that tells how readily two partners part at equilibrium.

mouse SA (MSA), sequence (P07724 25-608): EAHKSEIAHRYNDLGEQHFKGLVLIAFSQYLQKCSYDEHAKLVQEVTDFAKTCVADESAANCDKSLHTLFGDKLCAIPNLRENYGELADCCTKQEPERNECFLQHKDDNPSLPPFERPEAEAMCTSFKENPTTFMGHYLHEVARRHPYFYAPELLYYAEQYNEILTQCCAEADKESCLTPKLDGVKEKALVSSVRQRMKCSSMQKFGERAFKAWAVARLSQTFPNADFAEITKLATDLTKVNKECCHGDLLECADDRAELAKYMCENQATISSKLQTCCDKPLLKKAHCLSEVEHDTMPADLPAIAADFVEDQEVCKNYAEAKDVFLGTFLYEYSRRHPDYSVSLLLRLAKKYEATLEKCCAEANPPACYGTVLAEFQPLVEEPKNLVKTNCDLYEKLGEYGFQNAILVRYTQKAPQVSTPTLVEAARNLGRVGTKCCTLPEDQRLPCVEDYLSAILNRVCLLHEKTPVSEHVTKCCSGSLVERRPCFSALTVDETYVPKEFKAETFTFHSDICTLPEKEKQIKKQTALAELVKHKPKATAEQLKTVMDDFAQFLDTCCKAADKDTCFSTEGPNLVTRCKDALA
albumin of cynomolgus monkey, sequence (A2V9Z4 25-608): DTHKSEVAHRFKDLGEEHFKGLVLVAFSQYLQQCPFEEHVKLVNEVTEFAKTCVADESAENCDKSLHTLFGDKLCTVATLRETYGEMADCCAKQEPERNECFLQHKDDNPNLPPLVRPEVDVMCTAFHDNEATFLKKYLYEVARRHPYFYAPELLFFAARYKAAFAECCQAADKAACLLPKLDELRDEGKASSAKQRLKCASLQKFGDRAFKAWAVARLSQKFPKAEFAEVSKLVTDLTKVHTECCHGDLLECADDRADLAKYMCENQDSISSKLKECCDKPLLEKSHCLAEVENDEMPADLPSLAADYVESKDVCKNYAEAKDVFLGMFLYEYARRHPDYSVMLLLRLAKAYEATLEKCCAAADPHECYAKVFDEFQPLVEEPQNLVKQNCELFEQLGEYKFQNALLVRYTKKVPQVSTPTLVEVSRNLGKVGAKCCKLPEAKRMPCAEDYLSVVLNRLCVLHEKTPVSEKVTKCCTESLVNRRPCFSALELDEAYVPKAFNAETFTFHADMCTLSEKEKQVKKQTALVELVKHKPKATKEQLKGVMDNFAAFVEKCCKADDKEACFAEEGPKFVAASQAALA
albumin of rat, sequence (P02770 25-608): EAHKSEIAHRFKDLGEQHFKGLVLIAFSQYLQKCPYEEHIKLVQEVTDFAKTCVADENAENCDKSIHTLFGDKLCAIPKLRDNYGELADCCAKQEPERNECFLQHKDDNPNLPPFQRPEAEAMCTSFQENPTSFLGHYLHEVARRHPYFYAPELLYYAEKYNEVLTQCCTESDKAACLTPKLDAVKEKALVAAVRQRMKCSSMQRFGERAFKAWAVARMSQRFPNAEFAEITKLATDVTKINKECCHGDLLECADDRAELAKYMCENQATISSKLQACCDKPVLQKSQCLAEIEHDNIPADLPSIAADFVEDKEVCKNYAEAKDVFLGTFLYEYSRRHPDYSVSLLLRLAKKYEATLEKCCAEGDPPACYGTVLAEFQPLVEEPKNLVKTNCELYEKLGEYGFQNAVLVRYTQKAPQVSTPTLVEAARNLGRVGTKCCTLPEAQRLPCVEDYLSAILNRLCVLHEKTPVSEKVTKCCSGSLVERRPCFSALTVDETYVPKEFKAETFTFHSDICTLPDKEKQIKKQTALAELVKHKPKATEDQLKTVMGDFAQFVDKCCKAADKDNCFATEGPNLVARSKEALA

In turn, “Ac-CAAELAALEAELAALEGVNFGVVLFRGELAALKAKLAALKAYC-NH2 (disulfide 1-43; N-terminus assumed) [AY-VE]” showed a half-life at 150 μM in data set [1] of 190 ± 10 min. In addition, the “Binding of yeast clone to albumin of rat (FACS)” value in data set [2] was “no affinity”. In data set [3], binding was characterised by a dissociation constant (Kd) of 65 ± 39 nM. In addition, the “Binding of yeast clone to albumin of human (FACS)” value in data set [4] is given as “affinity”. Further, in data set [5], the “Binding of yeast clone to albumin of mouse (FACS)” value is given as “affinity”. Besides, the “Binding of yeast clone to albumin of cynomolgus monkey (FACS)” value in data set [6] is “no affinity”.
With “Ac-ELAALEAELAALEGVNFGVVLFRGELAALKAKLAALKAY-NH2 (N-terminus assumed) [AY-VE-dS]”, the half-life at 150 μM in data set [1] came out at 56 ± 1 min.
The same measure, in the same setting: for “Ac-GVNFGVVLFRGELAALKAKLAALKAY-NH2 (N-terminus assumed) [AY-VE-dN]” the value was 6.3 ± 0.4 min.
With insulin: Recombinant human insulin, the “Time of peak of hypoglycemic effect after administration” value in data set [7] turned out to be 1 h.
